This passage reports IC50 results from ChEMBL document CHEMBL1143945, “N-phenethyl and N-naphthylmethyl isatins and analogues as in vitro cytotoxic agents” (Bioorg Med Chem, 2008).

Broadly, the IC50 is the concentration at which inhibition is half-maximal.

For one assay, the system named is U-937. The experiment in a line: Cytotoxicity against human U937 cells. It is filed as functional, cell-based. In a few lines: (§1)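 ATCC lines kept in RPMI-1640 with 2 mM L-glutamine, sodium bicarbonate, 5% FCS at 37 °C, 5% CO2. Adherent cells trypsinized, and viable cells counted by Trypan blue on a hemocytometer before seeding. MTS (CellTiter 96 AQueous One) metabolic read-out. IC50 is 50% inhibition of metabolic activity from sigmoidal dose-response curves. Triplicates in at least two independent experiments.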

For a further assay, the system named is Jurkat. In words: Cytotoxicity against human Jurkat cells. It is filed as functional, cell-based. In a few lines:
as §1

In a further assay the test system is MDA-MB-231. In words: Cytotoxicity against human MDA-MB-231 cells. It is filed as functional, cell-based. In a few lines:
as §1

A further assay relates to HCT-116. The experiment in a line: Cytotoxicity against human HCT116 cells. It is filed as functional, cell-based. Put shortly: as §1
Another assay concerns PC-3. In words: Cytotoxicity against human PC3 cells. It is filed as functional, cell-based. In a few lines:
as §1

The subject of the next assay is MCF7. In words: Cytotoxicity against human MCF7 cells. In kind it is functional, cell-based. In a few lines: as §1
The next assay has as its system A-375. The experiment in a line: Cytotoxicity against human A375 cells. It is filed as functional, cell-based. Put shortly: as §1
Assay [1] can be described thus: Inhibition of bovine neuronal tubulin polymerization for 20 mins. Details: species or system Bos taurus. In a few lines:
(§2)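 Purified bovine neuronal tubulin reaction mix from a commercial kit, run per the manufacturer. Compound or DMSO vehicle is added at varying concentrations. Polymerization is followed kinetically at 37 °C for 1 h by fluorescence, excitation 360 ± 10 nm and emission 440 ± 10 nm. IC50 is read at the 20 or 60 min time point. Duplicates in one experiment.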

Assay [2] can be described thus: Inhibition of bovine neuronal tubulin polymerization for 60 mins. Details: species or system Bos taurus. Put shortly:
as §2

Regarding `O=C1C(=O)N(Cc2ccc3ccccc3c2)c2c(Br)cc(Br)cc21`, the concentration for half-maximal inhibition (IC50) worked out at 0.74 µM in the assay on U-937; 0.41 µM in the assay with Jurkat; 2.56 µM in the assay with MDA-MB-231; 1.51 µM in the assay with HCT-116; 2.29 µM with PC-3; 3.5 µM in the assay with MCF7. The IC50 in the assay with A-375 was determined as 6.56 µM; in assay [1], 2.87 µM; in assay [2], 6.47 µM.

In the case of `CC[C@]1(O)C[C@@H]2CN(CCc3c([nH]c4ccccc34)[C@@](C(=O)OC)(c3cc4c(cc3OC)N(C)[C@H]3[C@@](O)(C(=O)OC)[C@H](OC(C)=O)[C@]5(CC)C=CCN6CC[C@]43[C@@H]65)C2)C1` [VINBLASTINE], the IC50 in assay [1] is 0.95 µM; in assay [2], 1.66 µM.

`O=C(CN1C(=O)C(=O)c2cc(Br)cc(Br)c21)c1cccc(Br)c1` came in with an IC50 in the assay on U-937 of 6.36 µM.

In the assay with U-937, `COc1cccc(C(=O)CN2C(=O)C(=O)c3cc(Br)cc(Br)c32)c1` had a half-inhibitory concentration (IC50) of 4.7 µM.

Consider `O=C1C(=O)N(CCc2cccc(Br)c2)c2c(Br)cc(Br)cc21`, for which the half-inhibitory concentration (IC50) in the assay with U-937 came out at 0.78 µM; with Jurkat, 1.21 µM; in the assay with MDA-MB-231, 2.72 µM; with HCT-116, 1.41 µM; in the assay with PC-3 it was 2.09 µM; with MCF7, 4.04 µM. Besides, the IC50 with A-375 is 3.44 µM.

Regarding `O=C(CN1C(=O)C(=O)c2cc(Br)cc(Br)c21)c1ccccc1`, in the assay on U-937, the midpoint of inhibition, the IC50, lay at 9.97 µM.

With `O=C(CN1C(=O)C(=O)c2cc(Br)cc(Br)c21)c1ccc(Br)cc1`, in the assay with U-937, 9.18 µM corresponded to half-maximal inhibition (IC50).

Turning to `O=C1C(=O)N(CCc2ccc(Br)cc2)c2c(Br)cc(Br)cc21`, the IC50 is 0.88 µM in the assay on U-937; 1.15 µM in the assay with Jurkat; 2.01 µM in the assay on MDA-MB-231; 1.62 µM in the assay with HCT-116; 2.21 µM in the assay on PC-3; 6.02 µM in the assay on MCF7. The IC50 in the assay on A-375 is 4.34 µM.

On to `COc1ccc(CCN2C(=O)C(=O)c3cc(Br)cc(Br)c32)cc1`, for which the IC50 in the assay on U-937 is 2.35 µM; in the assay on Jurkat, 2.66 µM; in the assay on MDA-MB-231 it was 4.51 µM.

In the assay with U-937, `COc1ccc(C(=O)CN2C(=O)C(=O)c3cc(Br)cc(Br)c32)cc1` returned an IC50 of 5.32 µM. This counts as single-digit micromolar.

As for `O=C1C(=O)N(CCc2ccccc2)c2c(Br)cc(Br)cc21`, the IC50 in the assay on U-937 was 0.78 µM; in the assay with Jurkat, 1.52 µM; with MDA-MB-231, 4.35 µM; in [1], 4.04 µM; in assay [2] it was 6.6 µM.

Consider `O=C1C(=O)N(Cc2cccc3ccccc23)c2c(Br)cc(Br)cc21`, for which the IC50 is 0.19 µM with U-937; 0.91 µM in the assay with Jurkat; 2.49 µM in the assay on MDA-MB-231; 1.15 µM with HCT-116; 1.44 µM in the assay on PC-3; 7.71 µM in the assay on MCF7. The IC50 in the assay with A-375 turned out to be 3.95 µM; in assay [1], 4.71 µM; in assay [2] it was 12 µM.

With `COc1cccc(CCN2C(=O)C(=O)c3cc(Br)cc(Br)c32)c1`, the IC50 was determined as 1.07 µM in the assay with U-937, 2 µM with Jurkat and 5.24 µM in the assay on MDA-MB-231.
